According to ChEMBL document CHEMBL1151705, “Novel azalides derived from 16-membered macrolides. Part II: Isolation of the linear 9-formylcarboxylic acid and its sequential macrocyclization with an amino alcohol or an azidoamine” (2008):
In brackets after ≈: the same amount, converted by molar mass.

Experiments:
Type in all cases: functional
Haemophilus influenzae [1] = test: Antimicrobial activity against drug-susceptible Haemophilus influenzae 2 after 20 hrs by agar dilution method; conditions: Haemophilus influenzae, 20 h; read-out: MIC
Summary of the method: (§1)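 Streptococci, H. influenzae and M. catarrhalis were precultured on blood agar plates. Suspensions of about 10⁶ CFU/ml were inoculated onto sensitivity disk agar supplemented with 5% horse blood and incubated at 37 °C for 20 h. MIC was read as the lowest drug concentration with no visible growth.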

Moraxella catarrhalis [2] = test: Antimicrobial activity against drug-susceptible Moraxella catarrhalis 2 after 20 hrs by agar dilution method; conditions: Moraxella catarrhalis, 20 h; read-out: MIC; summary of the method: as §1
Streptococcus pneumoniae [3] = test: Antimicrobial activity against drug-susceptible Streptococcus pneumoniae 3 after 20 hrs by agar dilution method; conditions: Streptococcus pneumoniae, 20 h; read-out: MIC; summary of the method: as §1
Streptococcus pneumoniae [4] = test: Antimicrobial activity against Streptococcus pneumoniae 5 constitutively expressing ermB/mefA after 20 hrs by agar dilution method; conditions: Streptococcus pneumoniae, 20 h; read-out: MIC; summary of the method: as §1
Haemophilus influenzae [5] = test: Antimicrobial activity against drug-susceptible Haemophilus influenzae 3 after 20 hrs by agar dilution method; conditions: Haemophilus influenzae, 20 h; read-out: MIC; summary of the method: as §1
Staphylococcus aureus [6] = test: Antimicrobial activity against Staphylococcus aureus 4 constitutively expressing ermA after 20 hrs by agar dilution method
Summary of the method: (§2)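 Agar dilution MIC. S. aureus seed culture was grown in sensitivity test broth. Cell suspension (about 10⁶ CFU/ml) was inoculated onto sensitivity disk agar with 5% horse blood and incubated at 37 °C for 20 h. MIC was the lowest drug concentration that prevented visible growth.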

Haemophilus influenzae [7] = test: Antimicrobial activity against drug-susceptible Haemophilus influenzae 1 after 20 hrs by agar dilution method; conditions: Haemophilus influenzae, 20 h; read-out: MIC; summary of the method: as §1
Streptococcus pneumoniae [8] = test: Antimicrobial activity against drug-susceptible Streptococcus pneumoniae 2 after 20 hrs by agar dilution method; conditions: Streptococcus pneumoniae, 20 h; read-out: MIC; summary of the method: as §1
Streptococcus pyogenes [9] = test: Antimicrobial activity against drug-susceptible Streptococcus pyogenes 1 after 20 hrs by agar dilution method; summary of the method: as §1
Streptococcus pneumoniae [10] = test: Antimicrobial activity against Streptococcus pneumoniae 4 constitutively expressing ermB after 20 hrs by agar dilution method; conditions: Streptococcus pneumoniae, 20 h; read-out: MIC; summary of the method: as §1
Staphylococcus aureus [11] = test: Antimicrobial activity against Staphylococcus aureus 5 expressing inducible ermB after 20 hrs by agar dilution method; conditions: Staphylococcus aureus, 20 h; read-out: MIC; summary of the method: as §2
Moraxella catarrhalis [12] = test: Antimicrobial activity against drug-susceptible Moraxella catarrhalis 1 after 20 hrs by agar dilution method; conditions: Moraxella catarrhalis, 20 h; read-out: MIC; summary of the method: as §1
Staphylococcus aureus [13] = test: Antimicrobial activity against drug-susceptible Staphylococcus aureus 3 after 20 hrs by agar dilution method; conditions: Staphylococcus aureus, 20 h; read-out: MIC; summary of the method: as §2
Haemophilus influenzae [14] = test: Antimicrobial activity against drug-susceptible Haemophilus influenzae 4 after 20 hrs by agar dilution method; summary of the method: as §1
Streptococcus pneumoniae [15] = test: Antimicrobial activity against Streptococcus pneumoniae 10 expressing mefA after 20 hrs by agar dilution method; summary of the method: as §1
Staphylococcus aureus [16] = test: Antimicrobial activity against drug-susceptible Staphylococcus aureus 2 after 20 hrs by agar dilution method; conditions: Staphylococcus aureus, 20 h; read-out: MIC; summary of the method: as §2
Streptococcus pneumoniae [17] = test: Antimicrobial activity against Streptococcus pneumoniae 8 expressing inducible ermB after 20 hrs by agar dilution method; summary of the method: as §1
Staphylococcus aureus [18] = test: Antimicrobial activity against Staphylococcus aureus 6 expressing inducible ermB after 20 hrs by agar dilution method; summary of the method: as §2
Streptococcus pyogenes [19] = test: Antimicrobial activity against Streptococcus pyogenes 3 expressing mefA after 20 hrs by agar dilution method; summary of the method: as §1
Streptococcus pneumoniae [20] = test: Antimicrobial activity against drug-susceptible Streptococcus pneumoniae DP1 Type1 after 20 hrs by agar dilution method; conditions: Streptococcus pneumoniae, 20 h; read-out: MIC; summary of the method: as §1
Staphylococcus aureus [21] = test: Antimicrobial activity against drug-susceptible Staphylococcus aureus 209P JC-1 after 20 hrs by agar dilution method; conditions: Staphylococcus aureus, 209P, 20 h; read-out: MIC; summary of the method: as §2
Streptococcus pneumoniae [22] = test: Antimicrobial activity against Streptococcus pneumoniae 9 expressing mefA after 20 hrs by agar dilution method; summary of the method: as §1
Streptococcus pneumoniae [23] = test: Antimicrobial activity against Streptococcus pneumoniae 6 constitutively expressing ermB after 20 hrs by agar dilution method; conditions: Streptococcus pneumoniae, 20 h; read-out: MIC; summary of the method: as §1
Streptococcus pneumoniae [24] = test: Antimicrobial activity against Streptococcus pneumoniae 7 expressing inducible ermB after 20 hrs by agar dilution method; summary of the method: as §1
Streptococcus pyogenes [25] = test: Antimicrobial activity against Streptococcus pyogenes 2 constitutively expressing ermB after 20 hrs by agar dilution method; summary of the method: as §1
[26] = Streptococcus pyogenes, 20 h, read-out: MIC
[27] = Haemophilus influenzae, 20 h, read-out: MIC
[28] = Streptococcus pneumoniae, 20 h, read-out: MIC

| SMILES | MIC (Haemophilus influenzae [1]) [µg/mL] | MIC (Moraxella catarrhalis [2]) [µg/mL] | MIC (Streptococcus pneumoniae [3]) [µg/mL] | MIC (Streptococcus pneumoniae [4]) [µg/mL] | MIC (Haemophilus influenzae [5]) [µg/mL] | MIC (Staphylococcus aureus [6]) [µg/mL] | MIC (Haemophilus influenzae [7]) [µg/mL] | MIC (Streptococcus pneumoniae [8]) [µg/mL] | MIC (Streptococcus pyogenes [9]; [26]) [µg/mL] | MIC (Streptococcus pneumoniae [10]) [µg/mL] | MIC (Staphylococcus aureus [11]) [µg/mL] | MIC (Moraxella catarrhalis [12]) [µg/mL] | MIC (Staphylococcus aureus [13]) [µg/mL] | MIC (Haemophilus influenzae [14]; [27]) [µg/mL] | MIC (Staphylococcus aureus [16]) [µg/mL] | MIC (Staphylococcus aureus [18]) [µg/mL] | MIC (Streptococcus pneumoniae [20]) [µg/mL] | MIC (Staphylococcus aureus [21]) [µg/mL] | MIC (Streptococcus pneumoniae [23]) [µg/mL] | MIC (Streptococcus pyogenes [25]) [µg/mL] | also measured |
| --- | --- | --- | --- | --- | --- | --- | --- | --- | --- | --- | --- | --- | --- | --- | --- | --- | --- | --- | --- | --- | --- |
| CCOC(=O)[C@H]1[C@H](C)O[C@@H](O[C@H]2[C@H](N(C)C)[C@@H](O)[C@H](O[C@H]3[C@@H](CC=O)C[C@@H](C)[C@@H](O)CN(C)CCC[C@H](CCCc4ccnc5ccccc45)OC(=O)C[C@@H](OC(=O)CC)[C@@H]3OC)O[C@@H]2C)C[C@@]1(C)O | 4 (≈ 4.05 µM) | 2 (≈ 2.02 µM) | 0.06 (≈ 0.0607 µM) | > 128 | 16 (≈ 16.2 µM) | > 128 | 32 (≈ 32.4 µM) | 0.06 (≈ 0.0607 µM) | 0.06 (≈ 0.0607 µM) | > 128 | 0.5 (≈ 0.506 µM) | 2 (≈ 2.02 µM) | 0.25 (≈ 0.253 µM) | 16 (≈ 16.2 µM) | 1 (≈ 1.01 µM) | 0.5 (≈ 0.506 µM) | 0.03 (≈ 0.0304 µM) | 0.5 (≈ 0.506 µM) | > 128 | > 128 | MIC (Streptococcus pneumoniae [15]; [28]): 0.06 µg/mL (≈ 0.0607 µM); MIC (Streptococcus pneumoniae [17]; [28]): 8 µg/mL (≈ 8.1 µM); MIC (Streptococcus pyogenes [19]; [26]): 0.5 µg/mL (≈ 0.506 µM); MIC (Streptococcus pneumoniae [22]; [28]): 0.06 µg/mL (≈ 0.0607 µM); MIC (Streptococcus pneumoniae [24]; [28]): 8 µg/mL (≈ 8.1 µM) |
| CCOC(=O)[C@H]1[C@H](C)O[C@@H](O[C@H]2[C@H](N(C)C)[C@@H](O)[C@H](O[C@H]3[C@@H](CC=O)C[C@@H](C)[C@@H](O)CN(C)CCC[C@H](C/C=C/c4ccc5ncccc5c4)OC(=O)C[C@@H](OC(=O)CC)[C@@H]3OC)O[C@@H]2C)C[C@@]1(C)O | 4 (≈ 4.06 µM) | 1 (≈ 1.01 µM) | 0.015 (≈ 0.0152 µM) | > 128 | 8 (≈ 8.11 µM) | > 128 | 32 (≈ 32.4 µM) | 0.03 (≈ 0.0304 µM) | 0.06 (≈ 0.0608 µM) | > 128 | 0.25 (≈ 0.253 µM) | 1 (≈ 1.01 µM) | 0.25 (≈ 0.253 µM) | 8 (≈ 8.11 µM) | 0.5 (≈ 0.507 µM) | 0.25 (≈ 0.253 µM) | 0.015 (≈ 0.0152 µM) | 0.25 (≈ 0.253 µM) | > 128 | > 128 | MIC (Streptococcus pneumoniae [15]; [28]): 0.03 µg/mL (≈ 0.0304 µM); MIC (Streptococcus pneumoniae [17]; [28]): 8 µg/mL (≈ 8.11 µM); MIC (Streptococcus pyogenes [19]; [26]): 0.25 µg/mL (≈ 0.253 µM); MIC (Streptococcus pneumoniae [22]; [28]): 0.03 µg/mL (≈ 0.0304 µM); MIC (Streptococcus pneumoniae [24]; [28]): 8 µg/mL (≈ 8.11 µM) |
| CCOC(=O)[C@H]1[C@H](C)O[C@@H](O[C@H]2[C@H](N(C)C)[C@@H](O)[C@H](O[C@H]3[C@@H](CC=O)C[C@@H](C)[C@@H](O)CN(C)CC(/C=C/Cc4cnc5ccccc5c4)CCOC(=O)C[C@@H](OC(=O)CC)[C@@H]3OC)O[C@@H]2C)C[C@@]1(C)O (stereo in doubt; form 1) | 2 (≈ 2.03 µM) | 1 (≈ 1.01 µM) | 0.015 (≈ 0.0152 µM) | 128 (≈ 130 µM) | 8 (≈ 8.11 µM) | > 128 | 32 (≈ 32.4 µM) | 0.03 (≈ 0.0304 µM) | – | 128 (≈ 130 µM) | 0.13 (≈ 0.132 µM) | 1 (≈ 1.01 µM) | 0.13 (≈ 0.132 µM) | – | 0.25 (≈ 0.253 µM) | 0.25 (≈ 0.253 µM) | < 0.008 | 0.13 (≈ 0.132 µM) | 128 (≈ 130 µM) | > 128 | MIC (Streptococcus pyogenes [9]): 0.03 µg/mL (≈ 0.0304 µM); MIC (Haemophilus influenzae [14]): 4 µg/mL (≈ 4.06 µM); MIC (Streptococcus pneumoniae [15]): 0.015 µg/mL (≈ 0.0152 µM); MIC (Streptococcus pneumoniae [17]): 1 µg/mL (≈ 1.01 µM); MIC (Streptococcus pyogenes [19]): 0.13 µg/mL (≈ 0.132 µM); MIC (Streptococcus pneumoniae [22]): 0.015 µg/mL (≈ 0.0152 µM); MIC (Streptococcus pneumoniae [24]): 1 µg/mL (≈ 1.01 µM) |
